Key:
Acetylcholinesterase [1] = target: T1, Acetylcholinesterase (Homo sapiens, UniProt P22303); test: Inhibition of AChE in human erythrocytes using acetylthiocholineiodide as substrate pre-incubated for 10 mins followed by substrate addition and measured for 6 mins by DTNB reagent based Ellman's method; type: cell-based, Erythrocyte
Cholinesterase [2] = target: T2, Cholinesterase (Homo sapiens, UniProt P06276); test: Inhibition of BuChE in human serum using butyrylthiocholineiodide as substrate pre-incubated for 10 mins followed by substrate addition and measured for 6 mins by DTNB reagent based Ellman's method; type: cell-free
In short: (§1)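 AChE from human erythrocytes at 0.25 U/ml in 20 mM HEPES pH 8 with 0.1% Triton X-100, or BuChE from human serum at 0.25 U/ml in 0.1% gelatine. Substrate ATCI or BTCI at […], DTNB […], in 0.1 M PBS pH 7.4. Enzyme and inhibitor (DMSO stock, five concentrations) preincubated 10 min, then substrate added; rate followed 6 min at 37 °C. Non-enzymatic blank subtracted. Triplicates; IC50 from log concentration–percent inhibition curves.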

[3] = Permeability of the compound measured after 16 hrs by PAMPA-BBB assay
Acetylcholinesterase [4] = target: T1, Acetylcholinesterase; test: Non-competitive inhibition of AChE in human erythrocytes measured at 2 mins interval for 10 mins by Dixon plot analysis; type: cell-based, Erythrocyte
In short: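 Human AChE kinetics in the Ellman DTNB assay. Inhibitor at 25, 50 and 100 nM, each with six ATCI concentrations, against an inhibitor-free series. Activity read every 2 min over 10 min. Km and Vmax from Michaelis–Menten non-linear regression; mechanism from Lineweaver–Burk plots; Ki from Dixon plot over four inhibitor concentrations and from slope/intercept replots. Triplicate.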

[5] = Neuroprotective activity in human MC65 cells cultured in TC-deficient medium assessed as inhibition of TC-deficiency induced oxidative stress by measuring increase in cell viability at 60 to 80 uM measured after 12 hrs by MTT assay relative to cells cultured in tetracycline containing medium; type: functional; conditions: dose 60-80 µM
In short: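 MC65 cells grown in MEM, PBS-washed and resuspended in MEM, then seeded at 5×10⁴ cells/well with or without TC. Compounds (80–1 μM) added to TC-free wells and incubated 12 h at 37 °C. MTT (5 mg/ml) added for a further 4 h; formazan dissolved in DMSO:H₂O 1:1 and read at 570 nm. Viability expressed as % of +TC control. Triplicate wells, three runs.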

Acetylcholinesterase [6] = target: T1, Acetylcholinesterase; test: Inhibition of AChE (unknown origin) by DTNB reagent based Ellman's method
In short: as §1, with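 “Ellman assay with DTNB read at 412 nm. AChE” for “AChE”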

Cholinesterase [7] = target: T2, Cholinesterase; test: Inhibition of BuChE (unknown origin) by DTNB reagent based Ellman's method
In short: as §1, with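 “Ellman assay with DTNB read at 412 nm. AChE” for “AChE”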

T2 sequence (P06276 whole entry): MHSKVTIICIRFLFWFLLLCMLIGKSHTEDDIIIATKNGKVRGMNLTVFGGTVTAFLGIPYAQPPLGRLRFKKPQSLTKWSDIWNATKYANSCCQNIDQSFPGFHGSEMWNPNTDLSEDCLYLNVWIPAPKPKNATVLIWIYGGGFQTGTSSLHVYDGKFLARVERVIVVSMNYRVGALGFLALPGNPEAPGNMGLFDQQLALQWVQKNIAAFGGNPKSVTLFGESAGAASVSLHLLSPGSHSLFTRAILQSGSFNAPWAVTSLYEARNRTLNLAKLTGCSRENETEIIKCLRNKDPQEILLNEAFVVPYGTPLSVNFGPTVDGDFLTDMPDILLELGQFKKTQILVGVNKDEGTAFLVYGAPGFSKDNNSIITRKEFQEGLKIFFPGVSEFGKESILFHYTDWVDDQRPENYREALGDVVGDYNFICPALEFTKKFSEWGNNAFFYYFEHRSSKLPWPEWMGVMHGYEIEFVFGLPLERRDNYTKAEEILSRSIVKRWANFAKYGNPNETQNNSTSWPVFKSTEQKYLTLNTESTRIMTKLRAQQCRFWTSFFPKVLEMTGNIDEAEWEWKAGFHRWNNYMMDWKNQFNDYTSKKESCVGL
T1 sequence (P22303 whole entry): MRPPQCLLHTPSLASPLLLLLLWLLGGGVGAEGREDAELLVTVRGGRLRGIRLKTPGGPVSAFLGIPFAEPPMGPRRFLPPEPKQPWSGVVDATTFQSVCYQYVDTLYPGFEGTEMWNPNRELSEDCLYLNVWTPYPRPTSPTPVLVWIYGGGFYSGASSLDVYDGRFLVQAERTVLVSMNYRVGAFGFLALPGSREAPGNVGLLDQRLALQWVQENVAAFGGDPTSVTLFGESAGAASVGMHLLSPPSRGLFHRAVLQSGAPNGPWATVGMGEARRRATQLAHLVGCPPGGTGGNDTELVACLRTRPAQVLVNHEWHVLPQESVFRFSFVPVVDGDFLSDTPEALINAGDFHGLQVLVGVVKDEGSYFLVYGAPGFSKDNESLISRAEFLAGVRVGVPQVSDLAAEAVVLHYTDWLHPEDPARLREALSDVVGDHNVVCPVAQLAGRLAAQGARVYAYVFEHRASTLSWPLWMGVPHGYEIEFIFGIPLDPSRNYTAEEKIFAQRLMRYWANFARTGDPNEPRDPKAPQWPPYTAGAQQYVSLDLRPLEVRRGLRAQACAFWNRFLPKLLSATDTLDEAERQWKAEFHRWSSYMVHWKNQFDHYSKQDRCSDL

Row | SMILES | IC50 (Acetylcholinesterase [1]) | IC50 (Cholinesterase [2]) | further results
1 | CCOC(=O)c1c(C)nc(N2CCN(S(=O)(=O)c3ccc(NC(C)=O)cc3)CC2)nc1-c1ccc(OC)cc1 | 132 nM | > 200 nM | –
2 | CCOC(=O)c1c(C)nc(N2CCN(S(=O)(=O)c3ccc(NC(C)=O)c(Cl)c3)CC2)nc1-c1ccc(OC)c(OC)c1 | 47.3 nM | 159 nM | Papp at 16 h [3]: 24.3 ×10⁻⁶ cm/s; Ki (Acetylcholinesterase [4]): 8 nM; Activity [5]: 99.41%
3 | CCOC(=O)c1c(C)nc(N2CCN(S(=O)(=O)c3ccc(NC(C)=O)c(F)c3)CC2)nc1-c1ccccc1 | 97.4 nM | 194 nM | –
4 | CCOC(=O)c1c(C)nc(N2CCN(S(=O)(=O)c3ccc(NC(C)=O)c(OC)c3)CC2)nc1-c1ccccc1 | 79 nM | 184 nM | –
5 | CCOC(=O)c1c(C)nc(N2CCN(S(=O)(=O)c3ccc(N)c(F)c3)CC2)nc1-c1ccc(OC)c(OC)c1 | 66.1 nM | 177 nM | –
6 | CCOC(=O)c1c(C)nc(N2CCN(S(=O)(=O)c3ccc(N)c(Cl)c3)CC2)nc1-c1ccc(OC)c(OC)c1 | 51.4 nM | 153 nM | Papp at 16 h [3]: 23.7 ×10⁻⁶ cm/s
7 | CCOC(=O)c1c(C)nc(N2CCN(S(=O)(=O)c3ccc(NC(C)=O)c(Cl)c3)CC2)nc1-c1ccccc1 | 144 nM | 156 nM | –
8 | CCOC(=O)c1c(C)nc(N2CCN(S(=O)(=O)c3ccc(N)c(F)c3)CC2)nc1-c1ccccc1 | > 200 nM | > 200 nM | –
9 | CCOC(=O)c1c(C)nc(N2CCN(S(=O)(=O)c3ccc(N)cc3)CC2)nc1-c1ccc(OC)cc1 | 71.9 nM | 192 nM | –
10 | CCOC(=O)c1c(C)nc(N2CCN(S(=O)(=O)c3ccc(NC(C)=O)c(F)c3)CC2)nc1-c1ccc(OC)cc1 | 91.9 nM | 168 nM | –
11 | CCc1ccc(NC(=O)COc2c(Cl)cc(Cl)cc2S(=O)(=O)N2CCN(C(=O)c3ccco3)CC2)cc1 | – | – | IC50 (Acetylcholinesterase [6]): 5540 nM; IC50 (Cholinesterase [7]): 9150 nM
12 | CCOC(=O)c1c(C)nc(N2CCN(S(=O)(=O)c3ccc(NC(C)=O)c(Cl)c3)CC2)nc1-c1ccc(OC)cc1 | 87.6 nM | > 200 nM | –
13 | CCOC(=O)c1c(C)nc(N2CCN(S(=O)(=O)c3ccc(N)c(Cl)c3)CC2)nc1-c1ccc(OC)cc1 | 77.9 nM | 178 nM | –
14 | CCOC(=O)c1c(C)nc(N2CCN(S(=O)(=O)c3ccc(N)c(OC)c3)CC2)nc1-c1ccccc1 | 84.6 nM | 184 nM | –
15 | CCOC(=O)c1c(C)nc(N2CCN(S(=O)(=O)c3ccc(N)c(OC)c3)CC2)nc1-c1ccc(OC)cc1 | 68.5 nM | 187 nM | –
16 | CCOC(=O)c1c(C)nc(N2CCN(S(=O)(=O)c3ccc(NC(C)=O)c(OC)c3)CC2)nc1-c1ccc(OC)cc1 | 79.3 nM | 194 nM | –
17 | CCOC(=O)c1c(C)nc(N2CCN(S(=O)(=O)c3ccc(NC(C)=O)cc3)CC2)nc1-c1ccc(OC)c(OC)c1 | 88.8 nM | 167 nM | –
18 | CCOC(=O)c1c(C)nc(N2CCN(S(=O)(=O)c3ccc(NC(C)=O)cc3)CC2)nc1-c1ccccc1 | 118 nM | > 200 nM | –
19 | CCOC(=O)c1c(C)nc(N2CCN(S(=O)(=O)c3ccc(NC(C)=O)c(F)c3)CC2)nc1-c1ccc(OC)c(OC)c1 | 76.5 nM | 186 nM | –
20 | CCOC(=O)c1c(C)nc(N2CCN(S(=O)(=O)c3ccc(N)c(Cl)c3)CC2)nc1-c1ccccc1 | 79.1 nM | 137 nM | –
21 | CCOC(=O)c1c(C)nc(N2CCN(S(=O)(=O)c3ccc(N)c(F)c3)CC2)nc1-c1ccc(OC)cc1 | 101 nM | 157 nM | –
22 | CCOC(=O)c1c(C)nc(N2CCN(S(=O)(=O)c3ccc(N)c(OC)c3)CC2)nc1-c1ccc(OC)c(OC)c1 | 85.6 nM | > 200 nM | –
23 | CCOC(=O)c1c(C)nc(N2CCN(S(=O)(=O)c3ccc(NC(C)=O)c(OC)c3)CC2)nc1-c1ccc(OC)c(OC)c1 | 79.2 nM | > 200 nM | –
24 | CCOC(=O)c1c(C)nc(N2CCN(S(=O)(=O)c3ccc(N)cc3)CC2)nc1-c1ccc(OC)c(OC)c1 | 68 nM | > 200 nM | –
25 | CCOC(=O)c1c(C)nc(N2CCN(S(=O)(=O)c3ccc(N)cc3)CC2)nc1-c1ccccc1 | > 200 nM | > 200 nM | –
